Broadly, the IC50 is the concentration at which inhibition is half-maximal. Higher therefore signals weaker potency.

Activity and IC50 data for 6 compounds are collected here from ChEMBL document CHEMBL1149612, “Synthesis and antiproliferative activity of clausine E, mukonine, and koenoline bioisosteres” (Bioorg Med Chem, 2007).

Experiment [1] relates to SW480. As to the kind of experiment: Cell cycle arrest in SW480 cells by accumulation at G1 phase at 100 uM after 72 hrs. Type of experiment: functional, Homo sapiens. In a few lines: (§1)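 Colorectal cells given 100 µM compound for 72 h. Afterwards 10^6 cells/mL were resuspended in propidium iodide solution and held overnight at 4 °C, then run on flow cytometry. Doublets and aggregates were gated out on FL2-area/FL2-width before calculating the percentage of cells in G1, S and G2/M phases.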

Experiment [2] relates to SW480. Kind of experiment: Antiproliferative activity against human SW480 cells after 72 hrs. Type of experiment: functional, cell-based. The following applies: SW480, 72 h. In a few lines: (§2)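 Asynchronously growing cells seeded at 5 × 10^3 cells/well and held 24 h in medium, then exposed to drug for 72 h; MTT reagent (5 mg/mL stock) added. Growth taken as absorbance of treated wells as percent of untreated controls. IC50 is the dose giving 50% growth inhibition versus untreated cells. Five separate experiments, each in triplicate; mean ± SD.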

In experiment [3] the test system is HCT-116. As to the kind of experiment: Cell cycle arrest in HCT116 cells by accumulation at S phase at 100 uM after 72 hrs. Type of experiment: functional, Homo sapiens. In a few lines:
as §1

The nature of experiment [4]: Antiproliferative activity against human Mes-sa cells after 72 hrs. Type of experiment: functional, cell-based. In a few lines:
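Cells seeded at 5 × 10^3 cells/well and allowed 24 h in medium before compound addition. Exposure lasted 72 h, followed by MTT read-out. Growth was expressed as absorbance relative to untreated controls, and IC50 was taken as the dose giving 50% growth inhibition. Five separate experiments were run, each in triplicate, reported as mean ± SD.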

The subject of experiment [5] is SW480. As to the kind of experiment: Cell cycle arrest in SW480 cells by accumulation at G2/M phase at 100 uM after 72 hrs. Type of experiment: functional, Homo sapiens. The procedure, abridged: as §1
In experiment [6] the test system is SW48. Kind of experiment: Cell cycle arrest in SW48 cells by accumulation at S phase at 100 uM after 72 hrs. Type of experiment: functional, Homo sapiens. In a few lines:
as §1

In experiment [7] the test system is HCT-116. As to the kind of experiment: Cell cycle arrest in HCT116 cells by accumulation at G1 phase at 100 uM after 72 hrs. Type of experiment: functional, Homo sapiens. In a few lines:
as §1

Experiment [8] has as its system SW480. Kind of experiment: Cell cycle arrest in SW480 cells by accumulation at S phase at 100 uM after 72 hrs. Type of experiment: functional, Homo sapiens. In a few lines: as §1
A further experiment concerns MCF7. As to the kind of experiment: Antiproliferative activity against human MCF7 cells after 72 hrs. Type of experiment: functional, cell-based. As to conditions: MCF7, 72 h. The procedure, abridged:
as §2

Experiment [9] deals with SW48. As to the kind of experiment: Cell cycle arrest in SW48 cells by accumulation at G1 phase at 100 uM after 72 hrs. Type of experiment: functional, Homo sapiens. The procedure, abridged:
as §1

The test system of experiment [10] is HCT-116. Kind of experiment: Antiproliferative activity against human HCT116 cells after 72 hrs. Type of experiment: functional, cell-based. As to conditions: HCT-116, 72 h. The procedure, abridged: as §2
The subject of experiment [11] is SW48. As to the kind of experiment: Cell cycle arrest in SW48 cells by accumulation at G2/M phase at 100 uM after 72 hrs. Type of experiment: functional, Homo sapiens. In a few lines: as §1
Experiment [12] concerns SW48. Kind of experiment: Antiproliferative activity against human SW48 cells after 72 hrs. Type of experiment: functional, cell-based. The following applies: SW48, 72 h. The procedure, abridged:
as §2

The test system of experiment [13] is HCT-116. Kind of experiment: Cell cycle arrest in HCT116 cells by accumulation at G2/M phase at 100 uM after 72 hrs. Type of experiment: functional, Homo sapiens. The procedure, abridged: as §1

In the case of `COc1cc(CO)cc2c1[nH]c1ncccc12`, the Activity in the experiment with SW480 [1] is 52.3%; with HCT-116 [3], 17.4%; in the experiment on SW480 [5] it was 14.7%; with SW48 [6], 9.7%; in the experiment on HCT-116 [7], 53.3%; in the experiment with SW480 [8], 33%. The figures for the Activity in the experiment with SW48 [9], in the experiment with SW48 [11] and in the experiment on HCT-116 [13] were 57.4%, 32.4% and 29.3%, respectively. Besides, the IC50 in the experiment on SW480 [2] was found to be 63.1 µM; in [4], 65 µM; with MCF7, 58 µM; with HCT-116 [10], 36.6 µM; in the experiment with SW48 [12], 21.1 µM.

For the compound `COC(=O)c1cc(OC)c2[nH]c3ccccc3c2c1` [MUKONINE], the Activity was 55.8% in the experiment on SW480 [1]; 17.4% with HCT-116 [3]; 10.3% with SW480 [5]; 14.1% in the experiment with SW48 [6]; 70.8% in the experiment on HCT-116 [7]; 33.8% in the experiment with SW480 [8]. Besides, the Activity in the experiment with SW48 [9] was 76.7%; with SW48 [11] it was 9%; in the experiment with HCT-116 [13] it was 11.7%. The IC50 in the experiment with SW480 [2] was 72 µM; in [4], 80 µM; in the experiment with MCF7 it was 30 µM; in the experiment with HCT-116 [10] it was 43 µM; in the experiment with SW48 [12] it was 62 µM.

Regarding `COC(=O)c1cc(OC)c2[nH]c3ncccc3c2c1`, the Activity in the experiment with SW480 [1] is 60.7%; in the experiment with HCT-116 [3], 31%; in the experiment on SW480 [5], 11.9%; in the experiment on SW48 [6] it was 23%; with HCT-116 [7] it was 52.6%; with SW480 [8], 27.3%. Besides, the Activity is given as 59% in the experiment on SW48 [9], 18.1% with SW48 [11] and 16.4% with HCT-116 [13]. The IC50 came out at 4.7 µM with SW480 [2]; 144 µM in [4]; 4.4 µM in the experiment on MCF7; 8.6 µM in the experiment with HCT-116 [10]; 5.6 µM with SW48 [12].

Take `O=c1[nH]cc(F)c(=O)[nH]1` [FLUOROURACIL]: the IC50 worked out at 3.5 µM with SW480 [2], 0.3 µM in the experiment on MCF7, 2.8 µM in the experiment on HCT-116 [10] and 5.3 µM in the experiment with SW48 [12].

For the compound `COC(=O)c1cc(O)c2[nH]c3ccccc3c2c1` [CLAUSINE E], the Activity turned out to be 59.9% with SW480 [1]; 12.1% in the experiment on HCT-116 [3]; 25.7% in the experiment on SW480 [5]; 12.5% in the experiment with SW48 [6]; 60% in the experiment with HCT-116 [7]; 17.5% in the experiment on SW480 [8]. For the same compound, the Activity in the experiment with SW48 [9] was determined as 65.6%; in the experiment on SW48 [11], 21.9%; with HCT-116 [13] it was 28%. Further, the IC50 was 4.8 µM in the experiment with SW480 [2]; 35 µM in experiment [4]; 0.6 µM in the experiment with MCF7; 1.9 µM in the experiment with HCT-116 [10]; 21 µM with SW48 [12].

On to `COC(=O)c1cc(O)c2[nH]c3ncccc3c2c1`, for which the Activity in the experiment on SW480 [1] turned out to be 58.7%; with HCT-116 [3], 29.1%; in the experiment on SW480 [5], 14.7%; in the experiment with SW48 [6], 18.9%; in the experiment on HCT-116 [7], 56.6%; in the experiment with SW480 [8], 26.5%. The Activity is on record as 62.4% in the experiment on SW48 [9], 18.7% with SW48 [11] and 14.3% in the experiment on HCT-116 [13]. The IC50 was found to be 8.8 µM in the experiment on SW480 [2]; 16 µM in experiment [4]; 11 µM in the experiment with MCF7; 7.1 µM in the experiment on HCT-116 [10]; 9 µM in the experiment with SW48 [12].
